MrgX1 PAM – allosterically activates human MrgX1 receptor signaling; 0.63% of 310,000 active; MrgX1-HEK293, Fluo-4 calcium flux, FDSS; active compounds read high; B-score at 10 µM;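 active = plate-corrected calcium response at least 3 library SD above typical, normal starting fluorescence, not activating the receptor alone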;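 also: compound read alongside a low EC10 to EC30 dose of BAM8-22 agonist; peak minus trough fluorescence over baseline measured at the second addition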
Target sequence (Q96LB2 whole entry, looked up): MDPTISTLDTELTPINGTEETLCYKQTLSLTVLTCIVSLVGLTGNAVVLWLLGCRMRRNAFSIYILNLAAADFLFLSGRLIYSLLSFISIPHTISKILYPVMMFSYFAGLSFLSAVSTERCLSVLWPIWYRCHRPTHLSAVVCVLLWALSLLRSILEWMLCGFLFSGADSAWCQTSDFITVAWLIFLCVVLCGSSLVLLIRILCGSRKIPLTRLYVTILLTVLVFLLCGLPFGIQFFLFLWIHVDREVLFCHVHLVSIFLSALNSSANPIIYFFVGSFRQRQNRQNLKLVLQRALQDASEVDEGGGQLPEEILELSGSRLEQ
RGS4 pot – potentiators or activators of RGS4; HEK293 M3R/inducible RGS4, carbachol calcium flux Fluo4; active compounds read low; B-score at 10 µM; 0.92% of 310,000 active; AID 463111;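 active = B-score of the integrated calcium signal more than 4 SD below the library mean, with starting fluorescence not abnormally high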;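 also: negative B-score means reduced calcium response which marks RGS4 activation or potentiation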
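test system = M3R-expressing HEK293 line, RGS4 induced by doxycycline | probe or stimulus = carbachol at ECmax as muscarinic agonist stimulus | timing = dye loading 30 min 37 °C, buffer rest 30 min RT | signal = calcium dye Fluo4 fluorescence | evaluation = B score from integrated fluorescence ratio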
MrgX1 ag – agonists of human MrgX1 receptor; Q96LB2; MrgX1-HEK293 cells, Fluo-4 calcium fluorescence, agonist mode; active compounds read high; B-score at 10 µM; 0.44% of 310,000 active; AID 588627;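 active = calcium response B-score plate-corrected fluorescence ratio at least 3 library SD, with starting fluorescence B-score inside 5 SD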
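Test system: HEK293 cells stably expressing human MrgX1 receptor; amount: 15,000 cells per well; doses: compound delivered in addition one of three; times: overnight plating before 1 h dye loading; detection: Fluo-4 NW calcium-flux fluorescence, kinetic read; read-out basis: B-scored fluorescence response ratio; controls: positive and negative controls per plate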
RGS4 inh – inhibitors of human RGS4 | P49798 | HEK293 M3R/RGS4 inducible, Fluo-4 calcium flux; active compounds read high; triggered by carbachol at its EC20 | B-score at 10 µM | 0.45% of 310,000 active | AID 463165;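 active = B-score, a plate-corrected calcium signal, over three deviations above library mean, with baseline fluorescence within five deviations of library mean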;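 also: RGS4 expression induced by doxycycline in cells with stable M3 receptor; B-score is computed from the integrated fluorescence ratio over baseline after carbachol; higher B-score means a larger calcium signal and so more RGS4 inhibition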
MrgX1 antag – blocks BAM8-22 activation of human MrgX1 receptor. 1.3% of 310,000 active. Q96LB2. AID 588676. B-score at 10 µM. MRGX1-HEK293 calcium flux, Fluo-4, BAM8-22 antagonism; active compounds read low;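 active = calcium-response B-score plate-corrected more than 3 library SD below zero, starting fluorescence within 5 deviations, no agonist response on first addition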;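 also: peak minus trough fluorescence over baseline after final BAM8-22 challenge near maximal dose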
Active calls of the source: *; i = inactive; · = no result given; ! = a repeat was not active. A selection: hits, their analogues and other compounds. The true share with any hit is near 3.5%.

SMILES	MrgX1 PAM	RGS4 pot	MrgX1 ag	RGS4 inh	MrgX1 antag
O=C1C=CC(=O)N1CCNc1ncc(C(F)(F)F)cc1Cl	·	-7.94*	·	i	·
O=C(CSc1nnc(CNc2cccc(C(F)(F)F)c2)n1Cc1ccco1)NCc1ccco1	i	i	i	i	i
O=C(Nc1ccc(F)c(F)c1)C1CCCCC1	i	·	i	·	i
CCOc1cnc(-c2ccc(Cl)cc2)o1	i	i	i	i	i
C=CCn1c(SCCOc2ccccc2)nnc1C(C)NC(=O)c1ccccc1 (configuration not stated)	i	i	i	i	i
N#Cc1nc(COc2ccccc2)oc1N1CCCC1	i	i	i	i	i
CS(=O)(=O)C1=NN2C(=N)/C(=C\c3ccc(OC(=O)c4ccco4)cc3)C(=O)N=C2S1	11.7*	i	i	i	i
COC(=O)/C=c1/s/c(=C(/C#N)C(=O)N2CCCCC2)n(-c2ccccc2)c1=O	i	i	i	i	i
O=C(Cc1ccccc1)c1ccccc1C(=O)N1CCCCC1	i	i	i	i	i
CC(C)(C)c1ccc(CN2N=Nc3ccccc3S2(=O)=O)cc1	i	i	i	i	i
CN1CCN(CCCOc2ccc(-c3ccccc3)cc2)CC1	i	-9.3*	i	i	i
Cc1ccc(C(=O)/C=C/c2cc(Br)cc(Br)c2O)o1	i	i	i	i	-5.3*
Cc1nc(=O)c(-c2ccccc2)c(C)n1-c1ccc(S(N)(=O)=O)cc1	i	i	i	i	i
CCCCN(CC)CCCNC(=O)c1cc2c(=O)n(C)c3ccccc3c2n1C	i	i	i	i	-5.52*
COc1ccc(-c2cn(-c3ccc(OC)cc3)c3[n+]2-c2ccccc2CC3)cc1	i	i	i	i	-7.91*
CCCN(C(=O)c1ccco1)c1nnc(-c2cccc(C)c2)s1	i	i	i	i	i
CCCOc1cc(N(CC)CC)ccc1/C=C(/C#N)c1nc2ccc(C)cc2[nH]1	11.6*	i	i	i	i
CN(C)c1cc[n+](CC(=O)N2c3ccccc3Sc3ccccc32)cc1	i	-8.07*	i	i	i
C=CCNC(=O)C(C#N)c1nc2ccccc2nc1N1CCCCCC1 (configuration not stated)	7.65*	i	i	i	i
CCC(C)(C)NC(=O)C(c1ccc(F)cc1)N(Cc1cccs1)C(=O)c1cnccn1 (configuration not stated)	i	i	i	i	-5.32*
N/C(=N\OC(=O)C1CCCCC1)c1ccncc1	i	i	i	i	-4.52*
Cc1cc(C(=O)N/N=C/c2cccs2)no1	i	i	27.9*	i	i
Cc1cc(C)n2nc3nc(N4CCCCC4)nc(-c4ccco4)c3c2n1	i	i	i	i	-4.67*
O=C(CC1C(=O)NCCN1CCCc1ccccc1)NCCc1ccccc1Cl (configuration not stated)	i	i	i	i	i
Cc1ccc[n+](-c2[nH]c(=O)sc2/C=N/NC(=O)c2ccccc2[O-])c1	i	i	i	i	i
SMILES	MrgX1 PAM	RGS4 pot	MrgX1 ag	RGS4 inh	MrgX1 antag
CC(C)(C)c1ccc(OCC(=O)NNC(=S)NC(=O)c2ccco2)c(Br)c1	i	-10.4*	i	i	i
Cc1cccc(NC(=O)CSc2nc3ccccc3nc2N2CC(C)OC(C)C2)c1 (configuration not stated)	i	i	i	i	i
Cc1ccc(/C=C/C(=O)Nc2cccnc2)o1	i	i	i	i	-7.12*
O=C(NCc1ccccc1)C1CCCN(S(=O)(=O)c2ccc(F)cc2)C1 (configuration not stated)	i	i	i	i	i
CC1(C)C(=O)OC(c2cccn2-c2ccc([N+](=O)[O-])cc2)C(C)(C)C1=O (configuration not stated)	i	i	i	i	-5.05*
Cc1ccccc1/C=C/C(=O)N1CCOCC1	i	i	i	i	i
O=C1c2ccccc2C(=O)C2OC12 (configuration not stated)	i	i	43.4*	22*	i
Cc1nc2ccccn2c1C(=O)N=Nc1c(O)n(CCC(C)C)c2ccccc12	i	-7.31*	i	i	i

Source: PubChem BioAssay
